Most compounds without a hit are left out; they make up all but 4.9% or so of the library.
NF-kB neuron act: NF-kB expression increase, human neuronal cells | fold change at 12.5 µM | 190,000 compounds, 1.6% hits | AID 1239 | NF-kB reporter expression; stronger effect = higher value; in the data active means fold change above about 3.3
STAT1 act: STAT1 signaling activation; activation (% of control), % at 5.5 µM; NIH 3T3 STAT1-luciferase reporter, IFN-gamma, luminescence; 100% = IFN-gamma alone, no compound; AID 932; 200,000 compounds, 2.6% hits;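 active means activation above the screen-wide mean activation plus 3 SD, cut at about 130% in these data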;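 further: raw ratio to IFN-gamma control signal so 100% means no change and 0% no light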
STAT3 inh-1: reduces IL-6 driven STAT3 reporter signal; U3A cells, IL-6 STAT3-luciferase reporter, luminescence; host cell line lacks STAT1; inhibition, % at 5.5 µM; 190,000 compounds, 0.89% hits; AID 862;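 active means inhibition above the mean inhibition across all screened compounds plus 3 SD, cut at about 44% in these data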;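 further: 0% = DMSO only wells and 100% = 100 µM nifuroxazide control wells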
STAT1 blocker: STAT1 signaling inhibition. NIH 3T3 STAT1-luciferase reporter, IFN-gamma, luminescence. inhibition, % at 5.5 µM. 200,000 compounds, 0.35% hits;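 active means inhibition above a set limit, the mean inhibition across all tested compounds plus 3 SD, cut at about 34% in these data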;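 further: 0% = IFN-gamma with DMSO and 100% = IFN-gamma with 300 µM nifuroxazide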
APP 5'UTR act: activates APP 5'UTR luciferase reporter; SH-SY5Y APP 5'UTR luciferase reporter, luminescence; zero percent = DMSO vehicle wells; activation, % at 2 µM; 190,000 compounds, 1% hits; AID 1276;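 active means activation above a set limit, based on mean plus 3 SD of controls, cut at about 140% in these data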
STAT3 act: activators of IL-6 induced STAT3 signaling | U3A cells, IL-6 STAT3-luciferase reporter, luminescence; 100% = signal with IL-6 EC80 alone | activation (% of control), % at 5.6 µM | 190,000 compounds, 0.91% hits;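 active means activation above the screen-wide mean of compound activation plus 3 SD, cut at about 130% in these data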;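 further: 0% = background luminescence of wells with medium and substrate only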
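Assay system – human STAT1-deficient U3A cells with stable STAT3-luciferase reporter · Also added – IL-6 (33 ng/mL) · Schedule – compound 1 h, then IL-6 6 h at 37 °C · Technique – reporter luminescence signal · Evaluation – % activation versus median of IL-6-stimulated wells · Benchmarks – IL-6-only wells as 100% reference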
STAT3 inh-2: STAT3 inhibition, confirmation assay; U3A cells, IL-6 STAT3 luciferase reporter, luminescence; cell line lacks STAT1; AID 1265; inhibition, % at 5.7 µM; shares compounds with STAT3 inh-1; 1,200 compounds, 45% hits;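 active means inhibition above the hit cutoff computed for the primary STAT3 screen, cut at about 44% in these data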;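 further: 0% = IL-6 plus DMSO and 100% = IL-6 plus nifuroxazide control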
NFkB inh STAT3ct: NF-kappaB inhibition in STAT3 inhibitor counter-screen; shares compounds with STAT3 inh-1; HEK293T NF-kB luciferase reporter, TNF-alpha induced; inhibition, % at 5.7 µM; 1,200 compounds, 36% hits;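 active means inhibition above the mean of solvent-only control wells plus 3 SD, cutoff set per campaign, cut at about 13% in these data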;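 further: 0% = TNF-alpha with DMSO and 100% = TNF-alpha with MG high control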
STAT1 inh STAT3c: STAT1 inhibition in STAT3 inhibitor counter-screen; inhibition, % at 5.7 µM; AID 1317; shares compounds with STAT3 inh-1; NIH 3T3 STAT1-luciferase reporter, IFN-gamma induced, luminescence; 1,200 compounds, 27% hits;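 active means inhibition above the mean plus 3 SD of solvent-only control wells, limit set per screening run, cut at about 16% in these data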;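 further: 0% = DMSO with IFN-gamma and 100% = nifuroxazide control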
Starred values were filed as active, the others as inactive; · = no result given.

SMILES | NF-kB neuron act | STAT1 act | STAT3 inh-1 | STAT1 blocker | APP 5'UTR act | STAT3 act | others
O=c1c2ccc(Cl)cc2[nH]c(=S)n1-c1cccnc1 | 0.96 | 89 | 20 | 11 | 4 | 85
COC(=O)Nc1ccc(N=C(N)N[N+](=O)[O-])cc1 | 1.1 | 101 | 3 | -2 | 8 | 102
O=c1[nH]c(O)c(N=Nc2ccc3c(c2)OCCO3)c(=O)[nH]1 | 1.1 | 61 | 79* | 41* | 34 | 37
O=S(=O)(c1ccccc1)N1CC1c1ccccc1 (stereo unspecified) | 1.3 | 110 | -7 | -11 | 10 | 103
COc1ccc([N+](=O)[O-])cc1N=Cc1c(O)n(CCc2ccccc2)c(=O)n(C(C)C)c1=O | 1 | 95 | -11 | 5 | -1 | 108
CC(C)(C)n1cc(C(=O)c2ccc3ccccc3c2O)cn1 | 1.5 | 72 | 65* | 30 | 212* | 47 | STAT3 inh-2=13;NFkB inh STAT3ct=-32;STAT1 inh STAT3c=-133
CN(C)C(=O)Oc1ccc(-c2nnco2)cc1 | 1.1 | 110 | 4 | -11 | · | 104
OC1/C(=C/c2ccc(Cl)cc2Cl)N2CCC1CC2 (stereo unspecified) | 1.1 | 107 | 0 | -9 | 8 | 112
CCOC(=O)c1c(-n2c(C)cc(C=C3C(=O)NC(=S)NC3=O)c2C)sc2c1CCCC2 | 5.6* | 94 | -4 | 0 | 0 | 113
Nc1ccccc1C(=O)OCCOc1ccccc1 | 6.7* | 109 | 58* | -10 | 182* | 57 | STAT3 inh-2=17;NFkB inh STAT3ct=-22;STAT1 inh STAT3c=-153
CNC(=O)Oc1ccc(-c2cn3cc(Cl)ccc3n2)cc1 | 14* | 90 | 84* | 11 | 131 | 31 | STAT3 inh-2=68*;NFkB inh STAT3ct=21*;STAT1 inh STAT3c=1
c1ccc2c(CNC3CCCCC3)c[nH]c2c1 | 1.1 | 97 | -48 | 3 | 0 | 137*
Cc1nc(Cl)sc1C(=O)Nc1ccc2ccccc2c1 | 5.5* | 134* | 26 | -38 | 94 | 79
CCC(=NCCc1c[nH]c2ccccc12)c1c(O)n(C)c(=O)n(C)c1=O | 0.51 | 92 | 44* | 8 | 12 | 65 | STAT3 inh-2=47*;NFkB inh STAT3ct=3;STAT1 inh STAT3c=20*
O=c1[nH]c(O)c(N=Nc2ccc(S(=O)(=O)N3CCOCC3)cc2)c(=O)[nH]1 | 1.2 | 99 | -1 | -1 | -10 | 105
CC(=O)Nc1ccc(OC(=O)c2ccccc2N)cc1 | 0.9 | 104 | 13 | -4 | 20 | 92
COc1cccc(N2C(=O)NC(=O)/C(=C/c3ccc4c(c3)Cc3ccccc3-4)C2=O)c1 | 1.1 | 131* | 10 | -35 | 11 | 101
O=C(NC1CN2CCC1CC2)c1ccc(-c2ccc([N+](=O)[O-])cc2)o1 (stereo unspecified) | 1.1 | 106 | 6 | -6 | -17 | 94
O=C(c1ccc(Cl)cc1)C1CCCN(C2CCSCC2)C1 (stereo unspecified) | 1.3 | 110 | -3 | -13 | -17 | 106
CCc1c(C)nc(N)nc1N1N=C1SCCOc1ccccc1 | · | 90 | 12 | 11 | -1 | 95
CC(=O)Nc1ccccc1C(=O)OCC(=O)c1ccccc1Cl | 1.8 | 120 | 12 | -23 | 47 | 92
CN(C)C(Cc1ccccc1)C(=O)c1cccs1 (stereo unspecified) | 0.93 | 98 | -5 | 1 | 3 | 111
CC(=O)c1cn(Cc2ccccc2C#N)c2ccccc12 | 0.79 | 72 | 66* | 28 | 4 | 45 | STAT3 inh-2=75*;NFkB inh STAT3ct=29*;STAT1 inh STAT3c=21*
CN(C)C(=O)Oc1ccc(-c2cn3cc(Cl)ccc3n2)cc1 | 6.8* | 141* | 42 | -47 | 167* | 66
CN[C@H]1C[C@H]2O[C@@](C)([C@H]1OC)n1c3ccccc3c3c4c(c5c6ccccc6n2c5c31)C(=O)NC4 | 0.12 | 92 | 104* | 9 | -95 | 11 | STAT3 inh-2=105*;NFkB inh STAT3ct=96*;STAT1 inh STAT3c=26*
SMILES | NF-kB neuron act | STAT1 act | STAT3 inh-1 | STAT1 blocker | APP 5'UTR act | STAT3 act | others
CC1CCN(CC(=O)c2ccc3c(c2)OCCO3)CC1 | 1.1 | 139* | -7 | -44 | 146* | 112
CCC(=NCCc1c[nH]c2ccccc12)c1c(O)n(-c2ccc(C)cc2)c(=O)[nH]c1=O | 1.1 | 95 | -3 | 6 | 1 | 103
CCN1CCN(Cc2ccc(OC(F)(F)F)cc2)CC1 | 1.1 | 98 | 7 | 3 | 12 | 98
Cc1ccc2nc(N3CCC(C(=O)N4CCC5(CC4)OCCO5)CC3)sc2c1 | 1.5 | 114 | 5 | -15 | 27 | 100
O=c1[nH]c(=O)n(-c2ccc(Cl)cc2)c(O)c1C=NCCN1CCCCC1 | 1.1 | 109 | 5 | -12 | -6 | 103
CN(C)C(=O)Oc1ccc(-c2cn3cc(C(F)(F)F)ccc3n2)cc1 | 2.2 | 138* | 28 | -43 | 31 | 79
CC1(C)CN=C(Nc2nc3ccccc3s2)S1 | 4.7* | 136* | -28 | -39 | 126 | 126
CCC(=O)N1N=C2C3CCN(CC3)C2C1c1ccc(C)cc1 (stereo unspecified) | 1.3 | 99 | 4 | 2 | -7 | 96
CC(=O)Nc1ccccc1C(=O)OCc1ccccc1F | 0.99 | 145* | 4 | -54 | 3 | 101
CCN1CCN(c2nc3ccccc3s2)CC1 | 4.7* | 128 | 18 | -31 | 61 | 87
O=c1[nH]c(=O)n(CCC2=CCCCC2)c(O)c1C=NC1CCN(Cc2ccccc2)CC1 | 1.2 | 100 | 62* | 0 | -4 | 52 | STAT3 inh-2=69*;NFkB inh STAT3ct=30*;STAT1 inh STAT3c=8
Cc1nn(Cc2ccc(Cl)cc2Cl)c(Cl)c1C(=O)O | 0.92 | 105 | 0 | -8 | -6 | 101
COC(=O)C(O)(c1ccc(NC(=O)NC2CCCCC2)cc1)C(F)(F)F (stereo unspecified) | 1.2 | 144* | -10 | -49 | 35 | 113
C[C@H]1O[C@@H](O[C@H]2[C@@H](O)C[C@H](O[C@H]3[C@@H](O)C[C@H](O[C@H]4CC[C@@]5(C)[C@H](CC[C@@H]6[C@@H]5CC[C@]5(C)[C@@H](C7=CC(=O)OC7)CC[C@]65O)C4)O[C@@H]3C)O[C@@H]2C)C[C@H](O)[C@@H]1O | 0.82 | 109 | 83* | -10 | -94 | 29 | STAT3 inh-2=81*;NFkB inh STAT3ct=-7;STAT1 inh STAT3c=-2
CC1(C(O)(C#CCN2CCCCC2)c2ccccc2)CCCC1 (stereo unspecified) | 1 | 96 | -4 | 2 | -6 | 108
CN(C)C(=O)Oc1ccc(OC(=O)N(C)C)cc1 | 1.1 | 98 | 3 | 2 | 11 | 102
CC(C(=O)c1c[nH]c2ccccc12)N1CCc2ccccc2C1 (stereo unspecified) | 0.93 | 113 | -37 | -14 | 4 | 134*
CN1CCN(c2ccc([N+](=O)[O-])c(SCCO)c2)CC1 | 0.97 | 100 | 6 | -2 | 2 | 97
CN(C)c1ccc(/C=C/c2cc[n+](C)c3ccccc23)cc1 | 0.94 | 74 | 72* | 26 | 5 | 43

Compound activity: PubChem BioAssay, several laboratories
